Source: ChEMBL document CHEMBL1157562, “Piperazinyl glutamate pyridines as potent orally bioavailable P2Y12 antagonists for inhibition of platelet aggregation” (J Med Chem, 2010)

What was measured:
[1] = Antiplatelet aggregation activity against adenosine diphosphate-induced human platelet rich plasma assessed as inhibition of platelet aggregation by turbidimetric method; assay type: functional; conditions: Homo sapiens, Platelet, Plasma
Method in brief: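 Human PRP, prepared by two-step centrifugation and adjusted to 330 000 platelets/μL with PPP. Compound was preincubated 5 min at 37 °C in 0.5% DMSO, then 20 μM ADP was added. OD626 was read kinetically for 15 min at 37 °C with mixing between reads.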

[2] = system: Platelet; test: Relative potency, ratio of IC50 for drug to IC50 for AZD-6140 for platelet aggregation in human platelet rich plasma; assay type: functional
[3] = biological target: P2Y purinoceptor 12 (Homo sapiens, UniProt Q9H244); test: Displacement of [33P]ADP from human recombinant P2Y12 receptor expressed in CHO cells; assay type: cell-based
P2Y purinoceptor 12, sequence (Q9H244 whole entry): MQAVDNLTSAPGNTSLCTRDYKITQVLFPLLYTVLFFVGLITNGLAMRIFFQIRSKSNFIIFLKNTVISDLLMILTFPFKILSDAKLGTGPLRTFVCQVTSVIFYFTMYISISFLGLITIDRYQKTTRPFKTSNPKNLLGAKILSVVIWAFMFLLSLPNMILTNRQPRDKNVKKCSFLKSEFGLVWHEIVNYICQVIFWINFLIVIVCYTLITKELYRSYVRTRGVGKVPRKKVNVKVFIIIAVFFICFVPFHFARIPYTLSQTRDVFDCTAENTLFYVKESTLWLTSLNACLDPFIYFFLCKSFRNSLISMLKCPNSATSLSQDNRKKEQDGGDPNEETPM
Method in brief: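 Washed membranes from CHO cells expressing synthetic human P2Y12, incubated 1 h at room temperature with 0.2 nM 33P-MeSADP in 50 mM Tris/100 mM NaCl/1 mM EDTA. Compound was tested as a 7-point 3-fold series in triplicate. Nonspecific binding was defined with 300 nM 2-MeSADP, followed by filtration.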

SMILES: CCOC(=O)N1CCN(C(=O)[C@H](CCC(=O)O)NC(=O)c2cc(OCCO)cc(-c3ccccc3)n2)CC1
- IC50 [1]: 7.6 µM
- Ratio IC50 [2]: 12

SMILES: CCOC(=O)N1CCN(C(=O)[C@H](CCC(=O)O)NC(=O)c2cc(N3CCC(COC)CC3)cc(-c3ccccc3)n2)CC1
- IC50 [1]: 10 µM
- Ratio IC50 [2]: 9.7

SMILES: CCCCOC(=O)N1CCN(C(=O)[C@H](CCC(=O)O)NC(=O)c2cc(OC3CCCNC3)cc(-c3ccccc3)n2)CC1 (stereo partly drawn)
- IC50 [1]: 3.9 µM
- Ratio IC50 [2]: 1.8
- Ki [3]: 6.9 nM

SMILES: CCCCCOC(=O)N1CCN(C(=O)[C@H](CCC(=O)O)NC(=O)c2cc(OCC3CCN(C(=O)OCC)CC3)cc(-c3ccccc3)n2)CC1
- IC50 [1]: 7.4 µM
- Ratio IC50 [2]: 5.1
- Ki [3]: 1.3 nM

SMILES: CCOC(=O)N1CCN(C(=O)[C@H](CCC(=O)O)NC(=O)c2cc(OCC3CCNCC3)cc(-c3ccccc3)n2)CC1
- IC50 [1]: 4 µM
- Ratio IC50 [2]: 2.7

SMILES: CCCCOC(=O)N1CCN(C(=O)[C@H](CCC(=O)O)NC(=O)c2cc(N3CCC(N(C)C)CC3)cc(-c3ccccc3)n2)CC1
- IC50 [1]: 1.9 µM
- Ratio IC50 [2]: 1.4
- Ki [3]: 5 nM

SMILES: CCCCOC(=O)N1CCN(C(=O)[C@H](CCC(=O)O)NC(=O)c2cc(OC3CCN(C(=O)C(F)(F)F)CC3)cc(-c3ccccc3)n2)CC1
- IC50 [1]: 2.1 µM
- Ratio IC50 [2]: 3.4
- Ki [3]: 12 nM

SMILES: CCOC(=O)N1CCN(C(=O)[C@H](CCC(=O)O)NC(=O)c2cc(N3CCC(CO)CC3)cc(-c3ccccc3)n2)CC1
- IC50 [1]: 19 µM
- Ratio IC50 [2]: 22
- Ki [3]: 54 nM

SMILES: CCCCCOC(=O)N1CCN(C(=O)[C@H](CCC(=O)O)NC(=O)c2cc(OC(=O)N(C)C3CCOC3)cc(-c3ccccc3)n2)CC1 (stereo partly drawn)
- IC50 [1]: 0.47 µM
- Ratio IC50 [2]: 0.59
- Ki [3]: 2.3 nM

SMILES: CCOC(=O)N1CCN(C(=O)[C@H](CCC(=O)O)NC(=O)c2cc(OCCN)cc(-c3ccccc3)n2)CC1
- IC50 [1]: 7.5 µM
- Ratio IC50 [2]: 11

SMILES: CCCCOC(=O)N1CCN(C(=O)[C@H](CCC(=O)O)NC(=O)c2cc(OC(=O)N3CCOCC3)cc(-c3ccccc3)n2)CC1
- IC50 [1]: 0.76 µM
- Ratio IC50 [2]: 0.75
- Ki [3]: 1.7 nM

SMILES: CCCCOC(=O)N1CCN(C(=O)[C@H](CCC(=O)O)NC(=O)c2cc(N3CCC(CN4CCCC4)CC3)cc(-c3ccccc3)n2)CC1
- Ratio IC50 [2]: 1

SMILES: CCCCCOC(=O)N1CCN(C(=O)[C@H](CCC(=O)O)NC(=O)c2cc(N3CCC(O)CC3)cc(-c3ccccc3)n2)CC1
- IC50 [1]: 2.5 µM
- Ratio IC50 [2]: 3.2

SMILES: CCOC(=O)N1CCN(C(=O)[C@H](CCC(=O)O)NC(=O)c2cc(N3CCC(N4CCCC4)CC3)cc(-c3ccccc3)n2)CC1
- IC50 [1]: 2 µM
- Ratio IC50 [2]: 6

SMILES: CCOC(=O)N1CCN(C(=O)[C@H](CCC(=O)O)NC(=O)c2cc(NCCOC)cc(-c3ccccc3)n2)CC1
- IC50 [1]: 14 µM
- Ratio IC50 [2]: 13

SMILES: CCCCCCOC(=O)N1CCN(C(=O)[C@H](CCC(=O)O)NC(=O)c2cc(N3CCC(CN)CC3)cc(-c3ccccc3)n2)CC1
- IC50 [1]: 1.6 µM
- Ratio IC50 [2]: 1.7

SMILES: CCCCOC(=O)N1CCN(C(=O)[C@H](CCC(=O)O)NC(=O)c2cc(OC3CCNCC3)cc(-c3ccccc3)n2)CC1
- IC50 [1]: 1.1 µM
- Ratio IC50 [2]: 0.99

SMILES: CCCCCOC(=O)N1CCN(C(=O)[C@H](CCC(=O)O)NC(=O)c2cc(N3CCC(CN4CCCC4)CC3)cc(-c3ccccc3)n2)CC1
- Ratio IC50 [2]: 0.93

SMILES: CCOC(=O)N1CCN(C(=O)[C@H](CCC(=O)O)NC(=O)c2cc(OCCCO)cc(-c3ccccc3)n2)CC1
- IC50 [1]: 9 µM
- Ratio IC50 [2]: 12

SMILES: CCCCCCOC(=O)N1CCN(C(=O)[C@H](CCC(=O)O)NC(=O)c2cc(N3CCC(COC)CC3)cc(-c3ccccc3)n2)CC1
- IC50 [1]: 7.6 µM
- Ratio IC50 [2]: 8.9

SMILES: CCCCCOC(=O)N1CCN(C(=O)[C@H](CCC(=O)O)NC(=O)c2cc(N3CCC(CN)CC3)cc(-c3ccccc3)n2)CC1
- Ratio IC50 [2]: 0.62

SMILES: CCCCCOC(=O)N1CCN(C(=O)[C@H](CCC(=O)O)NC(=O)c2cc(OCCCC)cc(-c3ccccc3)n2)CC1
- IC50 [1]: 28 µM
- Ratio IC50 [2]: 28

SMILES: CCCCCOC(=O)N1CCN(C(=O)[C@H](CCC(=O)O)NC(=O)c2cc(NC(=O)C3CCOCC3)cc(-c3ccccc3)n2)CC1
- IC50 [1]: > 10 µM
- Ki [3]: 8.5 nM

SMILES: C#CCCOC(=O)N1CCN(C(=O)[C@H](CCC(=O)O)NC(=O)c2cccc(-c3ccccc3)n2)CC1
- IC50 [1]: > 100 µM
- Ki [3]: 79 nM

SMILES: CCOC(=O)N1CCN(C(=O)[C@H](CCC(=O)O)NC(=O)c2cc(NC)cc(-c3ccccc3)n2)CC1
- IC50 [1]: 45 µM
- Ratio IC50 [2]: 36

SMILES: O=C(O)CC[C@H](NC(=O)c1cccc(-c2ccccc2)n1)C(=O)N1CCN(C(=O)OCc2ccccc2)CC1
- IC50 [1]: > 100 µM
- Ki [3]: 196 nM

SMILES: CCCCCN1CCN(C(=O)[C@H](CCC(=O)O)NC(=O)c2cccc(-c3ccccc3)n2)CC1
- IC50 [1]: > 100 µM
- Ki [3]: > 3590 nM

SMILES: CC(C)CCOC(=O)N1CCN(C(=O)[C@H](CCC(=O)O)NC(=O)c2cccc(-c3ccccc3)n2)CC1
- IC50 [1]: 88 µM
- Ki [3]: 33 nM

SMILES: CC(C)(C)OC(=O)CC[C@H](NC(=O)c1cccc(-c2ccccc2)n1)C(=O)N1CCNCC1
- IC50 [1]: > 100 µM
- Ki [3]: > 5680 nM

SMILES: CCCCCOC(=O)N1CCN(C(=O)[C@H](CCC(=O)O)NC(=O)c2cc(N3CCC(CNC)CC3)cc(-c3ccccc3)n2)CC1
- Ratio IC50 [2]: 0.99

SMILES: O=C(O)CC[C@H](NC(=O)c1cccc(-c2ccccc2)n1)C(=O)N1CCN(C(=O)OC2CCCC2)CC1
- IC50 [1]: > 100 µM
- Ki [3]: 47 nM

SMILES: CCCN(CCC)c1cc(C(=O)N[C@@H](CCC(=O)O)C(=O)N2CCN(C(=O)OCC)CC2)nc(-c2ccccc2)c1
- IC50 [1]: > 100 µM
- Ki [3]: 45 nM

SMILES: CCCCOC(=O)N1CCN(C(=O)[C@H](CCC(=O)O)NC(=O)c2cc(N3CCC(CN(C)C)CC3)cc(-c3ccccc3)n2)CC1
- Ratio IC50 [2]: 1.3

SMILES: CC(C)OC(=O)N1CCN(C(=O)[C@H](CCC(=O)O)NC(=O)c2cccc(-c3ccccc3)n2)CC1
- IC50 [1]: > 100 µM
- Ki [3]: 280 nM

SMILES: CCOC(=O)N1CCN(C(=O)[C@H](CCC(=O)O)NC(=O)c2cc(N3CCC(O)CC3)cc(-c3ccccc3)n2)CC1
- IC50 [1]: 9.9 µM
- Ratio IC50 [2]: 10

SMILES: CCOC(=O)N1CCN(C(=O)[C@H](CCC(=O)O)NC(=O)c2cc(N3CCC(CN)CC3)cc(-c3ccccc3)n2)CC1
- IC50 [1]: 3.3 µM
- Ratio IC50 [2]: 3.4

SMILES: CCOC(=O)N1CCN(C(=O)[C@H](CCC(=O)O)NC(=O)c2ccccn2)CC1
- IC50 [1]: > 100 µM
- Ki [3]: > 5400 nM

SMILES: CCOC(=O)N1CCN(C(=O)[C@H](CCC(=O)O)NC(=O)c2cc(-c3ccccc3)ccn2)CC1
- IC50 [1]: > 100 µM
- Ki [3]: > 5700 nM

SMILES: CCCCCOC(=O)N1CCN(C(=O)[C@H](CCC(=O)O)NC(=O)c2cc(NC(=O)NC(C)C)cc(-c3ccccc3)n2)CC1
- IC50 [1]: > 10 µM
- Ki [3]: 2.7 nM

SMILES: CCCCOC(=O)N1CCN(C(=O)[C@H](CCC(=O)O)NC(=O)c2cc(N(C)CCOC)cc(-c3ccccc3)n2)CC1
- IC50 [1]: > 100 µM
- Ki [3]: 4 nM

SMILES: O=C(O)CC[C@H](NC(=O)c1cccc(-c2ccccc2)n1)C(=O)N1CCN(S(=O)(=O)c2ccccc2)CC1
- IC50 [1]: > 100 µM
- Ki [3]: 842 nM

SMILES: CCOC(=O)N1CCN(C(=O)[C@H](CCC(=O)O)NC(=O)c2cc(OC)cc(-c3ccccc3)n2)CC1
- IC50 [1]: 39 µM
- Ratio IC50 [2]: 55

SMILES: O=C(O)CC[C@H](NC(=O)c1cccc(-c2ccccc2)n1)C(=O)N1CCN(C(=O)OCCC2CC2)CC1
- IC50 [1]: > 100 µM
- Ki [3]: 15 nM

SMILES: CCOC(=O)N1CCN(C(=O)[C@H](CCC(=O)O)NC(=O)c2cc(OC3CCNCC3)cc(-c3ccccc3)n2)CC1
- IC50 [1]: 1.9 µM
- Ratio IC50 [2]: 2.5

SMILES: CCCN1CCN(C(=O)[C@H](CCC(=O)O)NC(=O)c2cccc(-c3ccccc3)n2)CC1
- IC50 [1]: > 100 µM
- Ki [3]: > 3800 nM

SMILES: CCCCOC(=O)N1CCN(C(=O)[C@H](CCC(=O)O)NC(=O)c2cc(N3CCC(CNC)CC3)cc(-c3ccccc3)n2)CC1
- Ratio IC50 [2]: 1

SMILES: CN(C)CC(=O)N1CCN(C(=O)[C@H](CCC(=O)O)NC(=O)c2cccc(-c3ccccc3)n2)CC1
- IC50 [1]: > 100 µM
- Ki [3]: > 3590 nM

SMILES: CCCCNC(=S)N1CCN(C(=O)[C@H](CCC(=O)O)NC(=O)c2cccc(-c3ccccc3)n2)CC1
- IC50 [1]: 56 µM
- Ki [3]: 8 nM

SMILES: CCCCCOC(=O)N1CCN(C(=O)[C@H](CCC(=O)O)NC(=O)c2cc(NC(=O)COC)cc(-c3ccccc3)n2)CC1
- IC50 [1]: > 10 µM
- Ki [3]: 25 nM

SMILES: CCOC(=O)N1CCN(C(=O)CNC(=O)c2cc(-c3ccccc3)cc(-c3ccccc3)n2)CC1
- IC50 [1]: > 50 µM
- Ki [3]: 733 nM

SMILES: O=C(O)CC[C@H](NC(=O)c1cccc(-c2ccccc2)n1)C(=O)N1CCN(C(=O)OCC(F)(F)F)CC1
- IC50 [1]: > 100 µM
- Ki [3]: 94 nM
